We go through 16 compounds from ChEMBL document CHEMBL1177718, “Phosphoramidate ProTides of 2'-C-methylguanosine as highly potent inhibitors of hepatitis C virus. Study of their in vitro and in vivo properties” (J Med Chem, 2010).

Data set [1] is described as follows: Cytotoxicity against human HuH7 cells after 72 hrs by celltiter-glo assay. In kind it is cell-based, Huh-7. The gist of the method: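 Replicon 1b Huh7 cells seeded 2 × 10⁴/well; after 24 h, 11 serial 2× dilutions from 100 μM (three repeats each) with no-compound control; 72 h at 37 °C, CO₂, log-phase growth; viability by CellTiter-Glo luminescence; CC₅₀ = concentration giving 50% signal.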

The test system of the next data set is Hepatitis C virus. Description: Antiviral activity against HCV1b infected in human HuH7 cells assessed as inhibition of viral replication after 48 hrs by luciferase reporter gene assay. The format is functional, organism-based, Hepacivirus hominis. The note with it: genotype 1b, Huh-7, 48 h. The gist of the method:
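Huh7 cells carrying genotype 1b bicistronic subgenomic replicon, seeded 2 × 10⁴/well without G-418; compounds added 18-24 h later, 48 h exposure; 3× or 4× serial dilutions over 0.0001-10 μM in triplicate/quadruplicate; Renilla luciferase read-out versus untreated cells; EC₅₀ by four-parameter sigmoidal nonlinear regression; at least three independent assays.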
On the technique in general: In a reporter assay the amount or activity of a reporter protein is the signal.

Data set [2] is described as follows: Metabolic stability in mouse plasma assessed as compound remaining at 1 ug/ml after 4 hrs. In kind it is ADME, cell-free. The note with it: read-out: Stability.
Data set [3] can be described thus: Metabolic stability in rat plasma assessed as compound remaining at 1 ug/ml after 4 hrs. The format is ADME, cell-free. Conditions: read-out: Stability. The gist of the method: (§1)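 Duplicate incubations; compound at final 1 μg/mL in plasma preincubated and kept at […]; samples taken at 30 or 240 min, quenched with ice-cold acetonitrile, centrifuged, supernatant diluted with water; parent quantified by LC-MS/MS (Polar-RP column, formic acid water/acetonitrile gradient, positive ion mode); % remaining reported.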

Data set [4] is described as follows: Metabolic stability in dog plasma assessed as compound remaining at 1 ug/ml after 4 hrs. The format is ADME, cell-free, Canis lupus familiaris. Conditions: read-out: Stability. The gist of the method:
as §1

The nature of data set [5]: Metabolic stability in cynomolgus monkey plasma assessed as compound remaining at 1 ug/ml after 4 hrs. The format is ADME, cell-free, Macaca fascicularis. The note with it: read-out: Stability. The gist of the method: as §1
Data set [6] is described as follows: Metabolic stability in mouse plasma assessed as compound remaining at 1 ug/ml after 30 mins. In kind it is ADME, cell-free. Conditions: read-out: Stability.
Data set [7] can be described thus: Metabolic stability in rat plasma assessed as compound remaining at 1 ug/ml after 30 mins. Conditions: read-out: Stability. In kind it is ADME, cell-free. In a few lines: as §1
A short description of data set [8]: Metabolic stability in dog plasma assessed as compound remaining at 1 ug/ml after 30 mins. The format is ADME, cell-free, Canis lupus familiaris. Conditions: read-out: Stability. The gist of the method:
as §1

The nature of data set [9]: Metabolic stability in cynomolgus monkey plasma assessed as compound remaining at 1 ug/ml after 30 mins. In kind it is ADME, cell-free, Macaca fascicularis. Conditions: read-out: Stability. In a few lines:
as §1

For data set [10], the species on record is Homo sapiens. Description: Metabolic stability in human plasma assessed as compound remaining at 1 ug/ml after 4 hrs.
For data set [11], the species on record is Homo sapiens. Description: Metabolic stability in human plasma assessed as compound remaining at 1 ug/ml after 30 mins.
In a further data set the test system is Plasma. Description: Dose normalized AUC in ICR mouse plasma at 50 mg/kg, po by LC-MS/MS analysis. The format is ADME, organism-based. Also noted: dose 50 mg/kg, route oral. Conditions: in vivo.
Data set [12] in a line: Cmax in ICR mouse plasma at 50 mg/kg, po by LC-MS/MS analysis. In kind it is ADME, organism-based. Also noted: dose 50 mg/kg, route oral.

A value given as a limit tells only on which side of the number the result lay.

What is called CC50 is the concentration that lowers cell viability or growth by half. Usually EC50 stands for the concentration giving half of the maximal effect. For orientation: AUC means concentration integrated over time. By Cmax is commonly meant the maximum level reached in the sampled fluid or tissue.

In [1], `C[C@H](NP(=O)(OC[C@H]1O[C@@H](n2cnc3c(=O)[nH]c(N)nc32)[C@](C)(O)[C@@H]1O)Oc1cccc2ccccc12)C(=O)OC1CCCC1` (some centres undefined) gave a CC50 at 72 h above 100000 nM. Besides, the EC50 with Hepatitis C virus was 70 nM.

Turning to `CCCCOC(=O)[C@H](C)NP(=O)(OC[C@H]1O[C@@H](n2cnc3c(=O)[nH]c(N)nc32)[C@](C)(O)[C@@H]1O)Oc1cccc2ccccc12` (some centres undefined), the remaining at 4 h, 1 ug/ml was found to be 0% in data set [2]; 0% in [3]; 90% in data set [4]; 81% in [5]; 97% in the data set listed under Homo sapiens [10]. For the same compound, the remaining at 0.5 h, 1 ug/ml in data set [6] was determined as 0%; in data set [7], 0.4%; in [8], 95%; in data set [9], 98%; in the data set listed under Homo sapiens [11], 100%. In [1], this compound had a CC50 at 72 h above 100000 nM. Moreover, the EC50 with Hepatitis C virus worked out at 100 nM.

`CCCCCOC(=O)[C@H](C)NP(=O)(OC[C@H]1O[C@@H](n2cnc3c(=O)[nH]c(N)nc32)[C@](C)(O)[C@@H]1O)Oc1cccc2ccccc12` (some centres undefined): the remaining at 4 h, 1 ug/ml in [2] was 0%; in [3], 0%; in data set [4], 98%; in data set [5] it was 94%; in the data set listed under Homo sapiens [10] it was 96%. The remaining at 0.5 h, 1 ug/ml in data set [6] stood at 0%; in [7], 0%; in data set [8], 98%; in data set [9] it was 94%; in the data set filed under Homo sapiens [11], 100%. For the same compound, in the data set on Hepatitis C virus, the EC50 was determined as 91 nM.

`C[C@H](NP(=O)(OC[C@H]1O[C@@H](n2cnc3c(=O)[nH]c(N)nc32)[C@](C)(O)[C@@H]1O)Oc1cccc2ccccc12)C(=O)OC1CCCCC1` (some centres undefined): the remaining at 4 h, 1 ug/ml in [2] was 0%; in data set [3], 0.5%; in data set [4] it was 100%; in data set [5], 100%; in the data set filed under Homo sapiens [10] it was 100%. Further, the remaining at 0.5 h, 1 ug/ml in [6] came to 2.9%; in [7], 2.5%; in data set [8], 100%; in [9], 100%; in the data set listed under Homo sapiens [11] it was 100%. In addition, the CC50 at 72 h in data set [1] is above 100000 nM. Also, the EC50 with Hepatitis C virus is 45 nM.

Consider `C[C@H](NP(=O)(OC[C@H]1O[C@@H](n2cnc3c(=O)[nH]c(N)nc32)[C@](C)(O)[C@@H]1O)Oc1cccc2ccccc12)C(=O)OCCc1ccccc1` (some centres undefined), for which the CC50 at 72 h in [1] is above 100000 nM. In the data set with Hepatitis C virus, the EC50 came out at 90 nM.

Regarding `C[C@H](NP(=O)(OC[C@H]1O[C@@H](n2cnc3c(=O)[nH]c(N)nc32)[C@](C)(O)[C@@H]1O)Oc1cccc2ccccc12)C(=O)OCCCc1ccccc1` (some centres undefined), the CC50 at 72 h in data set [1] is above 100000 nM. The EC50 with Hepatitis C virus is 170 nM.

With `CSCC[C@H](NP(=O)(OC[C@H]1O[C@@H](n2cnc3c(=O)[nH]c(N)nc32)[C@](C)(O)[C@@H]1O)Oc1cccc2ccccc12)C(=O)OC(C)C` (some centres undefined), the remaining at 4 h, 1 ug/ml was 32% in data set [2], 0.5% in data set [3], 100% in data set [4] and 93% in [5]. The remaining at 0.5 h, 1 ug/ml in [6] came to 76%; in data set [7], 2.3%; in data set [8], 100%; in data set [9] it was 96%. Also, the CC50 at 72 h in data set [1] was above 100000 nM. The EC50 in the data set on Hepatitis C virus was 340 nM.

Consider `CC(C)(NP(=O)(OC[C@H]1O[C@@H](n2cnc3c(=O)[nH]c(N)nc32)[C@](C)(O)[C@@H]1O)Oc1cccc2ccccc12)C(=O)OCc1ccccc1` (some centres undefined), for which the remaining at 4 h, 1 ug/ml in [2] worked out at 0%; in [3] it was 0%; in [4], 100%; in [5], 83%; in the data set listed under Homo sapiens [10], 41%. For the same compound, the remaining at 0.5 h, 1 ug/ml in [6] was found to be 0%; in [7], 0%; in data set [8] it was 100%; in [9] it was 92%; in the data set listed under Homo sapiens [11] it was 100%. In the data set on Hepatitis C virus, the EC50 stood at 1500 nM.

`CC(C)[C@H](NP(=O)(OC[C@H]1O[C@@H](n2cnc3c(=O)[nH]c(N)nc32)[C@](C)(O)[C@@H]1O)Oc1ccc2ccccc2c1)C(=O)OCc1ccccc1` (some centres undefined): the remaining at 4 h, 1 ug/ml in data set [2] is 76%; in data set [3] it was 22%; in data set [4] it was 99%; in [5], 95%; in the data set listed under Homo sapiens [10] it was 100%. Moreover, the remaining at 0.5 h, 1 ug/ml in data set [6] amounted to 99%; in [7], 49%; in [8] it was 95%; in data set [9] it was 100%; in the data set listed under Homo sapiens [11] it was 93%. The compound also yielded a CC50 at 72 h in [1] above 100000 nM. Also, in the data set with Hepatitis C virus, the EC50 worked out at 1700 nM.

For the compound `CC(C)[C@@H](NP(=O)(OC[C@H]1O[C@@H](n2cnc3c(=O)[nH]c(N)nc32)[C@](C)(O)[C@@H]1O)Oc1cccc2ccccc12)C(=O)OCc1ccccc1` (some centres undefined), the remaining at 4 h, 1 ug/ml came out at 8% in [2]; 56% in data set [3]; 61% in [4]; 80% in data set [5]; 82% in the data set filed under Homo sapiens [10]. Moreover, the remaining at 0.5 h, 1 ug/ml in [6] is 51%; in data set [7] it was 82%; in [8], 69%; in data set [9], 68%; in the data set listed under Homo sapiens [11] it was 70%. The compound also gave a CC50 at 72 h in data set [1] above 100000 nM. Moreover, the EC50 in the data set with Hepatitis C virus is above 3000 nM.

On to `CC(OC(=O)[C@@H](NP(=O)(OC[C@H]1O[C@@H](n2cnc3c(=O)[nH]c(N)nc32)[C@](C)(O)[C@@H]1O)Oc1cccc2ccccc12)C(C)C)c1ccccc1` (some centres undefined), for which the figures for the remaining at 0.5 h, 1 ug/ml (in data set [6]; in [8]; in the data set listed under Homo sapiens [11]) were 100%, 100% and 97%, respectively. In the data set with Hepatitis C virus, the EC50 was above 3000 nM.

On to `CC(C)[C@H](NP(=O)(OC[C@H]1O[C@@H](n2cnc3c(=O)[nH]c(N)nc32)[C@](C)(O)[C@@H]1O)Oc1cccc2ccccc12)C(=O)OCCc1ccccc1` (some centres undefined), for which the CC50 at 72 h in data set [1] is above 100000 nM. For the same compound, the EC50 in the data set with Hepatitis C virus stood at 1700 nM.

As to `CC(C)[C@H](NP(=O)(OC[C@H]1O[C@@H](n2cnc3c(=O)[nH]c(N)nc32)[C@](C)(O)[C@@H]1O)Oc1cccc2ccccc12)C(=O)OCc1cccc(Cl)c1` (some centres undefined), the AUC with Plasma is above 33 ng·h/mL. Further, the remaining at 0.5 h, 1 ug/ml in data set [6] was found to be 79%; in data set [8], 90%; in the data set listed under Homo sapiens [11], 100%. Also, the EC50 in the data set with Hepatitis C virus stood at 680 nM. In addition, in data set [12], the Cmax is 388 ng/mL.

Take `Cc1ccccc1COC(=O)[C@@H](NP(=O)(OC[C@H]1O[C@@H](n2cnc3c(=O)[nH]c(N)nc32)[C@](C)(O)[C@@H]1O)Oc1cccc2ccccc12)C(C)C` (some centres undefined): the AUC in the data set on Plasma came out at 52 ng·h/mL. In addition, the remaining at 0.5 h, 1 ug/ml turned out to be 67% in data set [6], 100% in data set [8] and 100% in the data set filed under Homo sapiens [11]. For the same compound, in [1], the CC50 at 72 h is above 100000 nM. Moreover, the EC50 in the data set on Hepatitis C virus stood at 1000 nM. In data set [12], this compound had a Cmax of 668 ng/mL.

The compound `CC(C)[C@H](NP(=O)(OC[C@H]1O[C@@H](n2cnc3c(=O)[nH]c(N)nc32)[C@](C)(O)[C@@H]1O)Oc1cccc2ccccc12)C(=O)OCC(C)(C)C` (some centres undefined) had an AUC with Plasma above 45 ng·h/mL. For the same compound, the remaining at 0.5 h, 1 ug/ml in data set [6] was 77%; in [8] it was 79%; in the data set listed under Homo sapiens [11] it was 91%. The compound further displayed a CC50 at 72 h in [1] above 100000 nM. Moreover, in the data set with Hepatitis C virus, the EC50 stood at 1500 nM. In [12], the Cmax is 652 ng/mL.

Consider `CC(OC(=O)[C@H](C)NP(=O)(OC[C@H]1O[C@@H](n2cnc3c(=O)[nH]c(N)nc32)[C@](C)(O)[C@@H]1O)Oc1cccc2ccccc12)c1ccccc1` (mixture of isomers), for which the remaining at 4 h, 1 ug/ml came out at 0% in data set [2]; 0.3% in [3]; 93% in data set [4]; 88% in [5]; 86% in the data set listed under Homo sapiens [10]. In addition, the remaining at 0.5 h, 1 ug/ml was 2.2% in data set [6]; 0.7% in [7]; 97% in data set [8]; 100% in [9]; 86% in the data set listed under Homo sapiens [11]. The CC50 at 72 h in data set [1] is above 100000 nM. Besides, the EC50 in the data set with Hepatitis C virus was 95 nM.
